Screening data as filed in PubChem BioAssay.
Cl transport mod = KCC2 (human) Cl- transport modulation. B-score of Tl+ flux slope (higher = more flux/activation; lower = inhibition) at 10 µM. actives 2.2% (n = 190,000). KCC2 cells, thallium flux FluoZin-2 fluorescence. Q9H2X9;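 active means thallium flux slope and its plate-corrected score both differing from the plate sample mean at a set confidence after two filtering rounds, in either direction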;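 further: slope of fluorescence scaled to starting intensity during 10 to 20 s after thallium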
Target sequence (Q9H2X9 whole entry, looked up): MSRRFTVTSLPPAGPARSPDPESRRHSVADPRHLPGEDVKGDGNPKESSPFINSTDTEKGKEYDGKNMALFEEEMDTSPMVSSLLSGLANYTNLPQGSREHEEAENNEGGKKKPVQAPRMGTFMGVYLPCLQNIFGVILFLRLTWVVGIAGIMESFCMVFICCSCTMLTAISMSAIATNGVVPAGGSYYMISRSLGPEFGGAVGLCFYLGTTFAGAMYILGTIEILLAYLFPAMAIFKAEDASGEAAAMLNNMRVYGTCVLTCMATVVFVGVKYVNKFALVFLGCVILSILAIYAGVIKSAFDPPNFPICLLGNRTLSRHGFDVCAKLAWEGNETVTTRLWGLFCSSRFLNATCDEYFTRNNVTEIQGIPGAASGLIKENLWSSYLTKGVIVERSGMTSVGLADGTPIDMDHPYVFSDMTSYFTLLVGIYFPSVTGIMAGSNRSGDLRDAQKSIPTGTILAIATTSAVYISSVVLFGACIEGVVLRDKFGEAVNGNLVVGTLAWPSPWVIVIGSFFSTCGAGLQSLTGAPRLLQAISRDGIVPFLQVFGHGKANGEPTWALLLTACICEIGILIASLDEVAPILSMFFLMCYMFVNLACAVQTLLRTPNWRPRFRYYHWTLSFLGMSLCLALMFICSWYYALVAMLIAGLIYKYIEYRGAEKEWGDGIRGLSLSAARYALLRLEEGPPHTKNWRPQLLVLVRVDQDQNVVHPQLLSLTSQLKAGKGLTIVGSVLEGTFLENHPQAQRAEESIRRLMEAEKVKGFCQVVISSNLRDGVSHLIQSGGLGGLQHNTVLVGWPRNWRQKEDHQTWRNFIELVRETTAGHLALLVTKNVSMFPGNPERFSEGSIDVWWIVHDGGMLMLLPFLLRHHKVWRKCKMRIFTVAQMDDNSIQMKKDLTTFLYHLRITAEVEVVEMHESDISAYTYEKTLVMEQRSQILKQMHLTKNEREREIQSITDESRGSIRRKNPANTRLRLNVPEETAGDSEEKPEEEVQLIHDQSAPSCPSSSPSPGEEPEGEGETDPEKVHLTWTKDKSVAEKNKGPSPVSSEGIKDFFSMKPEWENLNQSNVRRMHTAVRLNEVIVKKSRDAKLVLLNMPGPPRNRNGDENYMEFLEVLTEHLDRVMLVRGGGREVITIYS
CHT inh = inhibits the human high affinity choline transporter. Q9GZV3. CHT-expressing cells, membrane potential dye, choline response; hits give low values. B-score at 10 µM. actives 0.86% (n = 310,000);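 active means B-score over 3 SD under the library average, and starting fluorescence ratio not unusually high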;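 further: choline stimulus applied at its EC90 after an EC20 pre-addition; B-score computed on integrated fluorescence ratio after choline addition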
Rad51 HR inh = Rad51 (human) homologous recombination inhibition; AID 1385; hRad51 DNA strand exchange, fluorescence dequenching; actives 0.085% (n = 200,000); Q06609; inhibition, % at 10 µM;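 active means inhibition above 40% at the single screening dose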
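Material: hRad51 filaments on single-stranded DNA; Reagent: Donor/quencher-labelled 47-bp dsDNA substrate; Compound: 10 µM final, single point; Schedule: 37 °C 15-min filament assembly, 30-min compound preincubation, 15-min exchange; Technique: FRET fluorescence, excitation 485 nm, emission 520 nm; Benchmarks: control wells and blank wells on each plate.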
CHT PAM = allosteric activators of human choline transporter CHT | Q9GZV3 | CHT-expressing cells, membrane potential dye, choline EC20; hits give high values; LV-AA mutant CHT in HEK293 cells | B-score at 10 µM | actives 0.49% (n = 310,000) | AID 488977;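 active means initial fluorescence not abnormally high and integrated response B-score, plate-corrected, over 3 SD above library mean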
CHT activ conf = human CHT activation, confirmatory screen; actives 91% (n = 2,500); CHT-expressing cells, membrane potential dye fluorescence (FDSS); % of choline EC20–EC90 response window; HEK293 expressing CHT LV-AA mutant; choline added at its EC20; shares compounds with CHT PAM; activation, % at 10 µM;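 active means primary screen active, with duplicate mean activation above negative control mean plus 3 SD, cut at about 11% in these data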
HEK293 MP dye = activity in parental HEK293 cells lacking CHT; shares compounds with CHT PAM; membrane potential dye fluorescence (FDSS); measured after EC20 choline addition; ratio readout change at 10 µM, hits read low; actives 62% (n = 2,500); AID 623908;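 active means duplicate-averaged ratio beyond 3 SD from buffer wells, up or down, though filed actives are nearly all decreases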
Hits are given with their value; – = inactive; · = not tested or not shown. Rows were chosen to be rich in hits. Some 2.6% of all compounds tested hit in one or more screens of this group.

SMILES | Cl transport mod | CHT inh | Rad51 HR inh | CHT PAM | CHT activ conf | HEK293 MP dye
COc1cccc2cc(C(=O)OC3CCN(C)CC3)c(=O)oc12 | – | – | – | 6.7 | 43 | -38
O=C(Nc1ccccc1)c1nc2ccccc2s1 | – | – | · | – | · | ·
CN1C(=O)C(O)(C2COC(C)(C)CC2=O)c2cc(Br)ccc21 (stereo unspecified) | – | – | – | 6.8 | – | –
Cn1c(=O)c(=O)n(C)c2cc([N+](=O)[O-])c(N3CCOCC3)cc21 | · | – | · | 6.5 | 66 | -61
COc1ccc([N+](=O)[O-])cc1NC(=S)NC(NC(=O)C(c1ccccc1)c1ccccc1)C(Cl)(Cl)Cl (stereo unspecified) | · | – | – | – | · | ·
O=C(Nc1ccc(S(=O)(=O)N2CCOCC2)cc1)c1cc([N+](=O)[O-])ccc1Cl | · | – | · | – | · | ·
O=C(c1ccco1)N(CCC(c1ccccc1)c1ccco1)Cc1ccc(F)cc1 (stereo unspecified) | · | – | – | – | · | ·
N=C(N)N1CCN(Cc2ccccc2)CC1 | – | – | · | – | · | ·
Cc1nnc(SCCn2c(N3CCN(C)CC3)nc3c2c(=O)[nH]c(=O)n3C)s1 | · | – | – | 6.9 | 59 | -67
CC(C)(C)n1nnnc1C(c1ccc(C#N)cc1)N1CCCC2(CCCCC2)C1 (stereo unspecified) | – | – | – | – | 52 | –
Cc1cc(C)n2nc(C(=O)NCc3ccccc3)nc2n1 | – | – | – | – | · | ·
Cc1ccc(C)c(N2CCN(C(=O)COc3cc(=O)n(C)c4ccccc34)CC2)c1 | · | – | · | – | · | ·
COc1ccccc1C(=O)NC(=S)Nc1ccc(S(=O)(=O)N2CCN(C)CC2)cc1 | · | – | – | – | · | ·
CCn1c(=O)c2sccc2n(Cc2cc(C(=O)OC)ccc2OC)c1=O | · | – | · | – | 36 | –
COc1ccccc1-n1cnc2cc(NCc3cccs3)ccc21 | – | – | – | 7 | 59 | –
CCCCCC(=O)Nc1cc(S(=O)(=O)N2CCOCC2)ccc1Oc1ccc(OCC)cc1 | · | – | · | – | · | ·
Cc1ccc(Cl)cc1N1CCN(C(=O)C2CCC(=O)N(C3CCCCCC3)C2)CC1 (stereo unspecified) | · | – | · | 9.2 | 24 | –
CCCn1c(=O)c2ccccc2n2c(SCCNCCO)nnc12 | · | – | · | 9.1 | 57 | -51
Cc1cc(NC(=O)c2ccc3c(c2)C(=O)N(C)C3=O)no1 | – | – | – | – | 44 | -42
COC(=O)c1sc(-c2ccccc2)cc1NC(=O)c1ccc(F)cc1 | – | – | – | – | · | ·
Cc1ccccc1C(=O)NCC(c1ccco1)N1CCc2ccccc2C1 (stereo unspecified) | · | – | · | – | – | –
COc1cc(/C=C2\C=CC(=O)O2)cc(OC)c1 | · | – | · | – | · | ·
CCn1cc(C(=O)O)c(=O)c2cc(Br)ccc21 | · | – | – | – | · | ·
COCCN(C(=S)Nc1ccc(OC)cc1)C1CCN(C(C)=O)CC1 | – | – | – | – | · | ·
COC(=O)c1ccccc1NC(=O)CN1CCN(C23CC4CC(CC(C4)C2)C3)CC1 | – | – | – | 6.9 | 30 | –
SMILES | Cl transport mod | CHT inh | Rad51 HR inh | CHT PAM | CHT activ conf | HEK293 MP dye
CCN1CCN(Cc2cc(=O)oc3cc(C)cc(C)c23)CC1 | · | – | – | 7.1 | 40 | -42
CCOC(=O)c1c(CNc2ccncc2)n(C)c2cc(Br)c(O)cc12 | – | – | – | 11 | 52 | -51
CCCCn1c(N)c(N(CC(C)C)C(=O)CSCC(=O)Nc2ccc(OC)cc2)c(=O)[nH]c1=O | · | – | · | – | – | –
COc1ccc(C(=O)Nc2nnc(-c3ccccc3)o2)cc1OC | · | – | – | – | · | ·
Cc1cc(=O)n2nc(-c3ccc(C(F)(F)F)cc3)sc2n1 | – | – | – | 6.8 | 42 | -35
Cc1cc(N2CCCC2)nc2c(C)cccc12 | – | – | – | – | · | ·
COC(=O)CNC(c1ccccc1)c1cc(Br)ccc1NC(=O)CNC(=O)OCc1ccccc1 (stereo unspecified) | – | – | · | 6.3 | 47 | –
COc1cc(-c2nc3ccccn3c2NCC2CCCO2)ccc1O (stereo unspecified) | – | – | – | – | 44 | -47
CCc1cc(Br)ccc1NC(=S)NCCc1ccccc1 | · | – | · | – | 12.5 | –
